Laboratory results from ChEMBL document CHEMBL5724801, “EUbOPEN Chemogenomics Library - Multiplex” (2024).
Several values for one entry are separate records, joined by “and”; a condition that tells them apart may be missing. Identical values can stand only once.

Test system: Fibroblast
Assay: Multiplex assay against human fibroblast
Format: toxicity, cell-based
Method in brief: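 Per cents of healthy-nucleus cells form the tubulin, mitochondrial-mass and membrane-permeability phenotype values. Live cells were stained at seeding with Hoechst33342, BioTracker Green Microtubule Cytoskeleton Dye, MitoTracker Red and Annexin V Alexa Fluor 680. After compound addition they were imaged on a CQ1 microscope at 37°C and 5% CO2, and CellPathfinder machine-learning gating split them into Hoechst high-intensity objects or normal cells, normal cells into healthy, pyknosed or fragmented nuclei, and pyknosed cells into mitotic or apoptotic.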

[1] = 12 h, 1 µM, compound concentration 1 uM
[2] = 12 h, 10 µM, compound concentration 10 uM
[3] = 24 h, 1 µM, compound concentration 1 uM
[4] = 24 h, 10 µM, compound concentration 10 uM
[5] = 48 h, 1 µM, compound concentration 1 uM
[6] = 48 h, 10 µM, compound concentration 10 uM

SMILES: O=C(NCCO)c1cccc(-c2cc(Nc3ccc(OC(F)(F)F)cc3)ncn2)c1
- Population Apoptotic (%) [1]: 46% and 38%
- Population Fragmented Nuclei (%) [1]: 16% and 29%
- Population Healthy Nuclei (%) [1]: 60% and 46%
- Population Hoechst High Intensity Objects (%) [1]: 3% and 4%
- Population Membrane Permeable-Phenotype (%) [1]: 1% and 10%
- Population Mitochondria Different-Phenotype (%) [1]: 6% and 8%
- Population Mitotic Cells (%) [1]: 53% and 61%
- Population Normal (%) [1]: 96% and 95%
- Population Pyknosed Nuclei (%) [1]: 24% and 23%
- Population Tubulin-Different-Phenotype (%) [1]: 33% and 46%
- Total Cell Count [1]: 130 and 149
- Population Apoptotic (%) [2]: 37% and 40%
- Population Fragmented Nuclei (%) [2]: 17% and 22%
- Population Healthy Nuclei (%) [2]: 59% and 36%
- Population Hoechst High Intensity Objects (%) [2]: 5% and 10%
- Population Membrane Permeable-Phenotype (%) [2]: 0% and 11%
- Population Mitochondria Different-Phenotype (%) [2]: 13% and 11%
- Population Mitotic Cells (%) [2]: 62% and 59%
- Population Normal (%) [2]: 94% and 89%
- Population Pyknosed Nuclei (%) [2]: 22% and 40%
- Population Tubulin-Different-Phenotype (%) [2]: 54% and 79%
- Total Cell Count [2]: 185 and 192
- Population Apoptotic (%) [3]: 56% and 52%
- Population Fragmented Nuclei (%) [3]: 16% and 24%
- Population Healthy Nuclei (%) [3]: 60% and 50%
- Population Hoechst High Intensity Objects (%) [3]: 1% and 2%
- Population Membrane Permeable-Phenotype (%) [3]: 2% and 5%
- Population Mitochondria Different-Phenotype (%) [3]: 4% and 5%
- Population Mitotic Cells (%) [3]: 43% and 47%
- Population Normal (%) [3]: 98% and 97%
- Population Pyknosed Nuclei (%) [3]: 22% and 25%
- Population Tubulin-Different-Phenotype (%) [3]: 33% and 42%
- Total Cell Count [3]: 135 and 139
- Population Apoptotic (%) [4]: 50% and 41%
- Population Fragmented Nuclei (%) [4]: 14% and 30%
- Population Healthy Nuclei (%) [4]: 61% and 36%
- Population Hoechst High Intensity Objects (%) [4]: 11% and 7%
- Population Membrane Permeable-Phenotype (%) [4]: 1% and 10%
- Population Mitochondria Different-Phenotype (%) [4]: 21% and 25%
- Population Mitotic Cells (%) [4]: 50% and 58%
- Population Normal (%) [4]: 88% and 92%
- Population Pyknosed Nuclei (%) [4]: 24% and 32%
- Population Tubulin-Different-Phenotype (%) [4]: 53% and 84%
- Total Cell Count [4]: 175 and 187
- Population Apoptotic (%) [5]: 82% and 45%
- Population Fragmented Nuclei (%) [5]: 21% and 31%
- Population Healthy Nuclei (%) [5]: 65% and 53%
- Population Hoechst High Intensity Objects (%) [5]: 1%
- Population Membrane Permeable-Phenotype (%) [5]: 3% and 6%
- Population Mitochondria Different-Phenotype (%) [5]: 1% and 4%
- Population Normal (%) [5]: 98%
- Population Pyknosed Nuclei (%) [5]: 13% and 14%
- Population Tubulin-Different-Phenotype (%) [5]: 28% and 38%
- Total Cell Count [5]: 130 and 156
- Population Apoptotic (%) [6]: 70% and 76%
- Population Fragmented Nuclei (%) [6]: 35% and 40%
- Population Healthy Nuclei (%) [6]: 51% and 47%
- Population Hoechst High Intensity Objects (%) [6]: 13% and 6%
- Population Membrane Permeable-Phenotype (%) [6]: 0% and 13%
- Population Mitochondria Different-Phenotype (%) [6]: 26% and 19%
- Population Mitotic Cells (%) [6]: 30% and 23%
- Population Normal (%) [6]: 86% and 93%
- Population Pyknosed Nuclei (%) [6]: 13% and 11%
- Population Tubulin-Different-Phenotype (%) [6]: 64% and 86%
- Total Cell Count [6]: 170 and 198

SMILES: CC[C@H]1OC(=O)[C@H](C)[C@@H](O[C@H]2C[C@@](C)(OC)[C@@H](O)[C@H](C)O2)[C@H](C)[C@@H](O[C@@H]2O[C@H](C)C[C@H](N(C)C)[C@H]2O)[C@@]2(C)CC(C)=C(O2)[C@H](C)[C@@H](O)[C@]1(C)O
- Population Apoptotic (%) [1]: 37% and 46%
- Population Fragmented Nuclei (%) [1]: 13% and 23%
- Population Healthy Nuclei (%) [1]: 72% and 57%
- Population Hoechst High Intensity Objects (%) [1]: 2% and 3%
- Population Membrane Permeable-Phenotype (%) [1]: 0% and 9%
- Population Mitochondria Different-Phenotype (%) [1]: 8% and 6%
- Population Mitotic Cells (%) [1]: 62% and 53%
- Population Normal (%) [1]: 97% and 96%
- Population Pyknosed Nuclei (%) [1]: 13% and 18%
- Population Tubulin-Different-Phenotype (%) [1]: 40% and 53%
- Total Cell Count [1]: 176 and 170
- Population Apoptotic (%) [2]: 48% and 40%
- Population Fragmented Nuclei (%) [2]: 24% and 41%
- Population Healthy Nuclei (%) [2]: 63% and 33%
- Population Hoechst High Intensity Objects (%) [2]: 3% and 4%
- Population Membrane Permeable-Phenotype (%) [2]: 0% and 14%
- Population Mitochondria Different-Phenotype (%) [2]: 25% and 11%
- Population Mitotic Cells (%) [2]: 52% and 59%
- Population Normal (%) [2]: 96% and 95%
- Population Pyknosed Nuclei (%) [2]: 12% and 25%
- Population Tubulin-Different-Phenotype (%) [2]: 86% and 73%
- Total Cell Count [2]: 205 and 133
- Population Apoptotic (%) [3]: 52% and 46%
- Population Fragmented Nuclei (%) [3]: 18% and 29%
- Population Healthy Nuclei (%) [3]: 69% and 52%
- Population Hoechst High Intensity Objects (%) [3]: 4% and 3%
- Population Membrane Permeable-Phenotype (%) [3]: 0% and 7%
- Population Mitochondria Different-Phenotype (%) [3]: 7% and 5%
- Population Mitotic Cells (%) [3]: 47% and 53%
- Population Normal (%) [3]: 95% and 96%
- Population Pyknosed Nuclei (%) [3]: 12% and 17%
- Population Tubulin-Different-Phenotype (%) [3]: 45% and 36%
- Total Cell Count [3]: 173 and 176
- Population Apoptotic (%) [4]: 52% and 46%
- Population Fragmented Nuclei (%) [4]: 22% and 40%
- Population Healthy Nuclei (%) [4]: 69% and 39%
- Population Hoechst High Intensity Objects (%) [4]: 2% and 1%
- Population Membrane Permeable-Phenotype (%) [4]: 0% and 8%
- Population Mitotic Cells (%) [4]: 47% and 53%
- Population Normal (%) [4]: 97% and 98%
- Population Pyknosed Nuclei (%) [4]: 8% and 20%
- Population Tubulin-Different-Phenotype (%) [4]: 89% and 81%
- Total Cell Count [4]: 199 and 127
- Population Apoptotic (%) [5]: 55% and 56%
- Population Fragmented Nuclei (%) [5]: 17% and 32%
- Population Healthy Nuclei (%) [5]: 71% and 54%
- Population Hoechst High Intensity Objects (%) [5]: 3% and 2%
- Population Membrane Permeable-Phenotype (%) [5]: 0% and 7%
- Population Mitochondria Different-Phenotype (%) [5]: 9% and 5%
- Population Mitotic Cells (%) [5]: 44% and 43%
- Population Normal (%) [5]: 96% and 97%
- Population Pyknosed Nuclei (%) [5]: 11% and 13%
- Population Tubulin-Different-Phenotype (%) [5]: 57% and 56%
- Total Cell Count [5]: 168 and 173
- Population Apoptotic (%) [6]: 84% and 58%
- Population Fragmented Nuclei (%) [6]: 24% and 43%
- Population Healthy Nuclei (%) [6]: 68% and 47%
- Population Hoechst High Intensity Objects (%) [6]: 8% and 7%
- Population Membrane Permeable-Phenotype (%) [6]: 0% and 6%
- Population Mitotic Cells (%) [6]: 15% and 41%
- Population Normal (%) [6]: 91% and 92%
- Population Pyknosed Nuclei (%) [6]: 6% and 9%
- Population Tubulin-Different-Phenotype (%) [6]: 91% and 78%
- Total Cell Count [6]: 216 and 139

SMILES: CN(C)c1ccnc2sc3c(=O)n(N4CCCCCC4)cnc3c12
- Population Apoptotic (%) [1]: 42% and 30%
- Population Fragmented Nuclei (%) [1]: 17% and 28%
- Population Healthy Nuclei (%) [1]: 64% and 51%
- Population Hoechst High Intensity Objects (%) [1]: 3% and 6%
- Population Membrane Permeable-Phenotype (%) [1]: 1% and 10%
- Population Mitochondria Different-Phenotype (%) [1]: 3%
- Population Mitotic Cells (%) [1]: 57% and 70%
- Population Normal (%) [1]: 96% and 93%
- Population Pyknosed Nuclei (%) [1]: 18% and 19%
- Population Tubulin-Different-Phenotype (%) [1]: 29% and 44%
- Total Cell Count [1]: 144 and 162
- Population Apoptotic (%) [2]: 44% and 49%
- Population Fragmented Nuclei (%) [2]: 14% and 31%
- Population Healthy Nuclei (%) [2]: 58% and 30%
- Population Hoechst High Intensity Objects (%) [2]: 5% and 7%
- Population Mitochondria Different-Phenotype (%) [2]: 14%
- Population Mitotic Cells (%) [2]: 55% and 50%
- Population Normal (%) [2]: 94% and 92%
- Population Pyknosed Nuclei (%) [2]: 27% and 38%
- Population Tubulin-Different-Phenotype (%) [2]: 75%
- Total Cell Count [2]: 141 and 145
- Population Apoptotic (%) [3]: 48% and 50%
- Population Fragmented Nuclei (%) [3]: 11% and 24%
- Population Healthy Nuclei (%) [3]: 67% and 55%
- Population Hoechst High Intensity Objects (%) [3]: 3% and 2%
- Population Membrane Permeable-Phenotype (%) [3]: 0% and 10%
- Population Mitochondria Different-Phenotype (%) [3]: 3% and 2%
- Population Mitotic Cells (%) [3]: 51% and 50%
- Population Normal (%) [3]: 96% and 97%
- Population Pyknosed Nuclei (%) [3]: 21% and 19%
- Population Tubulin-Different-Phenotype (%) [3]: 27% and 49%
- Total Cell Count [3]: 143 and 146
- Population Apoptotic (%) [4]: 57% and 30%
- Population Fragmented Nuclei (%) [4]: 13% and 35%
- Population Healthy Nuclei (%) [4]: 58% and 41%
- Population Hoechst High Intensity Objects (%) [4]: 5% and 8%
- Population Membrane Permeable-Phenotype (%) [4]: 0% and 22%
- Population Mitochondria Different-Phenotype (%) [4]: 18% and 24%
- Population Mitotic Cells (%) [4]: 42% and 69%
- Population Normal (%) [4]: 94% and 91%
- Population Pyknosed Nuclei (%) [4]: 28% and 22%
- Population Tubulin-Different-Phenotype (%) [4]: 63% and 85%
- Total Cell Count [4]: 130 and 128
- Population Apoptotic (%) [5]: 64% and 36%
- Population Fragmented Nuclei (%) [5]: 19% and 36%
- Population Healthy Nuclei (%) [5]: 70% and 49%
- Population Hoechst High Intensity Objects (%) [5]: 2% and 3%
- Population Membrane Permeable-Phenotype (%) [5]: 0% and 6%
- Population Mitochondria Different-Phenotype (%) [5]: 0% and 2%
- Population Mitotic Cells (%) [5]: 35% and 63%
- Population Normal (%) [5]: 97% and 96%
- Population Pyknosed Nuclei (%) [5]: 10% and 14%
- Population Tubulin-Different-Phenotype (%) [5]: 30% and 41%
- Total Cell Count [5]: 143 and 157
- Population Apoptotic (%) [6]: 73% and 50%
- Population Fragmented Nuclei (%) [6]: 22% and 47%
- Population Healthy Nuclei (%) [6]: 47% and 42%
- Population Hoechst High Intensity Objects (%) [6]: 8% and 6%
- Population Membrane Permeable-Phenotype (%) [6]: 0% and 19%
- Population Mitochondria Different-Phenotype (%) [6]: 25% and 13%
- Population Mitotic Cells (%) [6]: 26% and 50%
- Population Normal (%) [6]: 91% and 93%
- Population Tubulin-Different-Phenotype (%) [6]: 76% and 86%
- Total Cell Count [6]: 138 and 131
